# Test results from ChEMBL document CHEMBL1137592, “3-[2-((2S)-2-cyano-pyrrolidin-1-yl)-2-oxo-ethylamino]-3-methyl-butyramide analogues as selective DPP-IV inhibitors for the treatment of type-II diabetes” (Bioorg Med Chem Lett, 2007).
# pIC50: −log10 of the molar value. Calls of active or inactive are those of the source. No cut-off for these calls is given here.
# Legend:
# [1] = biological target: Dipeptidyl peptidase 2 (Homo sapiens, UniProt Q9UHL4); experiment: In vitro inhibition of DPP-II
# [2] = biological target: Dipeptidyl peptidase 8 (Homo sapiens, UniProt Q6V1X1); experiment: In vitro inhibition of DPP-8
# [3] = biological target: T1, Prolyl endopeptidase FAP (Homo sapiens, UniProt Q12884); experiment: In vitro inhibition of FAP, seprase
# T1 sequence (Q12884 whole entry): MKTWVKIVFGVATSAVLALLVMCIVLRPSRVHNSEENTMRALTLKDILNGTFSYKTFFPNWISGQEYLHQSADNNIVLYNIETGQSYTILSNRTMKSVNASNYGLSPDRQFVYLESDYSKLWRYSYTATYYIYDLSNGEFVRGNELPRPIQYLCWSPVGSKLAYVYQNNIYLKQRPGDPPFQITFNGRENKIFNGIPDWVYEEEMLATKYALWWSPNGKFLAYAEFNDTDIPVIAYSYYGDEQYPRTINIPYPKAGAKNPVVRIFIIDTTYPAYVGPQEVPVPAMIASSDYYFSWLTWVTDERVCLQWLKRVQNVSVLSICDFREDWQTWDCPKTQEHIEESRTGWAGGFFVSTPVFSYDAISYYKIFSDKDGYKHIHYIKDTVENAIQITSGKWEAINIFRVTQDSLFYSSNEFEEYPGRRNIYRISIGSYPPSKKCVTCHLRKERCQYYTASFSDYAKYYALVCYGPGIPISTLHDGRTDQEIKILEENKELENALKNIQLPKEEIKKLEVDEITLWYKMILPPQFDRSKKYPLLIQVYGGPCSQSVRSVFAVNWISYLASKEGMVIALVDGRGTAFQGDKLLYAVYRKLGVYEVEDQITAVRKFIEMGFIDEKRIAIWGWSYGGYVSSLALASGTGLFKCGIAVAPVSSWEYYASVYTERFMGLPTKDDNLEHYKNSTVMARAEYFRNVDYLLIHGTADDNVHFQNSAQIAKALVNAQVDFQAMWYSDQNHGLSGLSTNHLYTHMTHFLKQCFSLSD
# Summary of the method: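 FAP cDNA was cloned into the pBacPAC8-CD5 vector, then the enzyme was expressed and purified. Activity was measured with Gly-Pro-pNA as substrate at 6 mM.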
# [4] = species on record: Rattus norvegicus; conditions: 10 mg/kg
# [5] = biological target: Dipeptidyl peptidase 4 (Rattus norvegicus) (UniProt P14740); experiment: Ex vivo inhibition of plasma DPP-4 activity in rats 30 minutes after 10 mg/kg oral dose; assay type: functional, organism-based; design: dose 10 mg/kg; conditions: at 10 mg/kg
# Summary of the method: (§1)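 Adult male Wistar rats got a single oral gavage dose of 10 mg/kg at 0 h. Blood was collected over time and plasma DPP-IV activity was read as the cleavage rate of Gly-Pro-AMC. Means ± SEM, n = 4/group.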
# [6] = biological target: Dipeptidyl peptidase 4 (Rattus norvegicus) (UniProt P14740); experiment: Ex vivo inhibition of plasma DPP-4 activity in rats 8 hours after 10 mg/kg oral dose; assay type: functional, organism-based; design: dose 10 mg/kg; conditions: at 10 mg/kg; summary of the method: as §1
# Chain of Dipeptidyl peptidase 8 (Q6V1X1 whole entry): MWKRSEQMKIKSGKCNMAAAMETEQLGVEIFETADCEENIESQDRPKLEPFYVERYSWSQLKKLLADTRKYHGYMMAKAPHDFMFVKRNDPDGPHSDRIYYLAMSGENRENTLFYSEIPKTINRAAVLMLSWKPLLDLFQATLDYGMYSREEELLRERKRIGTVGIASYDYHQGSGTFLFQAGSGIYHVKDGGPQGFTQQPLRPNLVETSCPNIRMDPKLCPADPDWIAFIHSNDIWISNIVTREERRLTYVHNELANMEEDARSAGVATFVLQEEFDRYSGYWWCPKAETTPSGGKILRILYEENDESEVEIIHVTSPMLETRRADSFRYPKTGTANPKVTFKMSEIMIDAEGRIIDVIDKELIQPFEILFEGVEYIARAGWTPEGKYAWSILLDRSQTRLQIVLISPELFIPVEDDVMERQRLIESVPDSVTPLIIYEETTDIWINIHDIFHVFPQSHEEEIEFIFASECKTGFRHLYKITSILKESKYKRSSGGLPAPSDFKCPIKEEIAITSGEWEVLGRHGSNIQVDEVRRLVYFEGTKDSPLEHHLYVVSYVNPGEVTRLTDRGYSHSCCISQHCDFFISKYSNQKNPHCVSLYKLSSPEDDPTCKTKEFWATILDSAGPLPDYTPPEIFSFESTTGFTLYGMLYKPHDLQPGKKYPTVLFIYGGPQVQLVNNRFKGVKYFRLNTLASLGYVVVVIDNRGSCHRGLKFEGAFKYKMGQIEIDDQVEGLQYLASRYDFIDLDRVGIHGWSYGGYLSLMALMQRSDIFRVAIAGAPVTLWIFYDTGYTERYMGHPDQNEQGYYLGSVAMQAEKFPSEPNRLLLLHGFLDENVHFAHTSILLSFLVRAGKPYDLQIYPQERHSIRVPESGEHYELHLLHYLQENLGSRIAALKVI
# Chain of Dipeptidyl peptidase 4 (Rattus norvegicus) (P14740 whole entry, looked up): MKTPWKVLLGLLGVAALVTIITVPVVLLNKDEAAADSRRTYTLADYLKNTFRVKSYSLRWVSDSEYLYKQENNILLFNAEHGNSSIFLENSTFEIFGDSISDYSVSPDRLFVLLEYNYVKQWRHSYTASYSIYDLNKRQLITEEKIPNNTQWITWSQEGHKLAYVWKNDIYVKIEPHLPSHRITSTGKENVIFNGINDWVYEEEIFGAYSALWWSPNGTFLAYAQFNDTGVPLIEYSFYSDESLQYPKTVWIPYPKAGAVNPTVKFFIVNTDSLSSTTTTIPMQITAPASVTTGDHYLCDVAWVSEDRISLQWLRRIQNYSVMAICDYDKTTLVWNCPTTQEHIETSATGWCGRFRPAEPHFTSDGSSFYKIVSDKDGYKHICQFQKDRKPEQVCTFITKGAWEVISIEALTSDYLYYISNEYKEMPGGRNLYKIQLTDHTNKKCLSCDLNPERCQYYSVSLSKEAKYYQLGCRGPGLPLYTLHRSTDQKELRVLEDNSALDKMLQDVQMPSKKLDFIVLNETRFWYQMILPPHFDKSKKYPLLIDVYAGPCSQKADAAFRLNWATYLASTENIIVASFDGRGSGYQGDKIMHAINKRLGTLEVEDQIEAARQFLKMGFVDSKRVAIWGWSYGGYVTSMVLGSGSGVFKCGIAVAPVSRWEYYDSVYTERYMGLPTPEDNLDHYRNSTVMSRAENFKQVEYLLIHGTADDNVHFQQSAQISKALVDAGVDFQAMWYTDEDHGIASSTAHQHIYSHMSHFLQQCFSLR
SMILES,pIC50 [1],pIC50 [2],pIC50 [3],inhibition [4],inhibition [5],inhibition [6]
CC(C)(CC(=O)NC(C)(C)c1ccccc1)NCC(=O)N1CCC[C@H]1C#N,< 4.70,< 4.70,< 4.70,,,
CC(C)(CC(=O)Nc1ccc(F)cc1)NCC(=O)N1CCC[C@H]1C#N,< 4.70,< 4.70,< 4.70,,,
CC(C)(CC(=O)NCc1ccccc1)NCC(=O)N1CCC[C@H]1C#N,< 4.70,< 4.70,< 4.70,,,
C[C@@H](CC(=O)NC(C)(C)c1ccccc1)NCC(=O)N1CCC[C@H]1C#N,< 4.70,,,,,
CC(C)(CC(=O)NCCc1ccccc1)NCC(=O)N1CCC[C@H]1C#N,< 4.70,< 4.70,< 4.70,,,
N#C[C@@H]1CCCN1C(=O)CNCCC(=O)NCCc1ccccc1,,,< 4.70,,,
CC(C)(NC(=O)CCNCC(=O)N1CCC[C@H]1C#N)c1ccccc1,< 4.70,,< 4.70,,,
CC(C)(CC(=O)NCCc1ccc(C(F)(F)F)cc1)NCC(=O)N1CCC[C@H]1C#N,< 4.70,< 4.70,< 4.70,,,
CC(C)(CC(=O)NCc1ccccn1)NCC(=O)N1CCC[C@H]1C#N,< 4.70,< 4.70,< 4.70,,,
CC(C)(CC(=O)NCCc1ccccc1C(F)(F)F)NCC(=O)N1CCC[C@H]1C#N,< 4.70,< 4.70,< 4.70,,,
COc1ccc(NC(=O)CC(C)(C)NCC(=O)N2CCC[C@H]2C#N)c(OC)c1OC,< 4.70,< 4.70,< 4.70,,,
N#C[C@@H]1CCCN1C(=O)CNCCC(=O)NCc1ccccc1,,,< 4.70,,,
COc1ccc(NC(=O)CC(C)(C)NCC(=O)N2CCC[C@H]2C#N)cc1OC,< 4.70,< 4.70,< 4.70,Active,> 80%,> 50%
COc1ccc(CCNC(=O)CC(C)(C)NCC(=O)N2CCC[C@H]2C#N)cc1OC,< 4.70,< 4.70,< 4.70,,,
COc1ccc(NC(=O)CC(C)(C)NCC(=O)N2CCC[C@H]2C#N)cc1,< 4.70,< 4.70,< 4.70,,,
CC(C)(CC(=O)Nc1ccccc1)NCC(=O)N1CCC[C@H]1C#N,< 4.70,< 4.70,< 4.70,,,
CC(C)(CC(=O)NC(C)(C)Cc1ccccc1)NCC(=O)N1CCC[C@H]1C#N,< 4.70,< 4.70,< 4.70,,,
CC(C)(CC(=O)NCCc1ccccn1)NCC(=O)N1CCC[C@H]1C#N,< 4.70,< 4.70,< 4.70,Active,,
C[C@H](CC(=O)NC(C)(C)c1ccccc1)NCC(=O)N1CCC[C@H]1C#N,< 4.70,,< 4.70,,,
CC(C)(CC(=O)NCCc1cccc(C(F)(F)F)c1)NCC(=O)N1CCC[C@H]1C#N,< 4.70,< 4.70,< 4.70,,,
CC(C)(CC(=O)NCCc1ccc(Cl)c(Cl)c1)NCC(=O)N1CCC[C@H]1C#N,< 4.70,< 4.70,< 4.70,,,
CC(C)(CC(=O)Nc1ccc(-c2ccccc2)cc1)NCC(=O)N1CCC[C@H]1C#N,6.10,< 4.70,< 4.70,,,
Cc1ccc(NC(=O)CC(C)(C)NCC(=O)N2CCC[C@H]2C#N)cc1C,< 4.70,< 4.70,< 4.70,,,
Cc1ccc(CCNC(=O)CC(C)(C)NCC(=O)N2CCC[C@H]2C#N)cc1,< 4.70,< 4.70,< 4.70,,,
CC(C)(CC(=O)Nc1ccc(F)c(F)c1)NCC(=O)N1CCC[C@H]1C#N,< 4.70,< 4.70,< 4.70,,,
